Broadly, the inhibition is the relative decrease from the control value, in per cent.

Hit rate of the full screen: of about 360,000 compounds, about 950 (0.26%) were called active. The list comes from a sample in which actives are over-represented; it also holds similar structures and randomly drawn compounds. Unmarked numbers belong to inactive results.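 How the source made its calls: active means inhibition above a per-plate limit, mean inhibition of low control wells plus 3 SD (cut at about 25% in these data); inactive means the rest.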

Sequence of ADP-ribosylation factor GTPase-activating protein 1 (Rattus norvegicus) (Q62848 1-136 limits assumed): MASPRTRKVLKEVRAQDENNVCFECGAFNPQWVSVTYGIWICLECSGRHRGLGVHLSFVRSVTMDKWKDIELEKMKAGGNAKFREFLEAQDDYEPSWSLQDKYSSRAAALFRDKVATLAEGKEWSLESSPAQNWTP

The assay concerns the target ADP-ribosylation factor GTPase-activating protein 1 (Rattus norvegicus) (UniProt Q62848). In words: blockers of ARFGAP1-stimulated ARF1 GTP hydrolysis – biochemical, fluorescence polarization, GDP tracer, primary screen (AID 651572). The settings on record: GDP FP detection, at 16.5 µM, hits give high values. The procedure, abridged: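 Material: truncated rat Arfgap1 GAP domain; Incubation: compound-enzyme preincubation 20 min, reaction 120 min, detection 60 min, 25 °C; Read-out: percent inhibition of Arfgap1-stimulated GTP hydrolysis; Technique: FP, GDP Alexa 633 tracer displaced from anti-GDP antibody, 620/688 nm; Controls: No-Arfgap1 wells (100%) versus DMSO full-reaction wells (0%); Replication: single well per compound.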
Take `Nc1ccn([C@@H]2O[C@H](C(=O)N[C@H]3CCCCNC3=O)[C@@H](O)[C@H]2O)c(=O)n1`: the inhibition was -7.26%.

As to `COc1cccc(CC(=O)N2CCN(C(=O)C(=O)c3cccc(C(F)(F)F)c3)CC2)c1`, the inhibition was -7.68%.

Consider `COC(=O)[C@]12C[C@H](CC(=O)NCCc3ccccc3OC)C(=O)N(Cc3ccccc3)C1=C[C@H](C(C)C)O[C@@H]2C1CC1`, for which the inhibition was -5.59%.

For `O=C(NCc1ccccc1)[C@@H]1CCCN1C(=O)[C@H]1CCCN1C(=O)c1cccc(Cl)c1`, the inhibition was 9.96%.

`Cc1[nH]c2ccccc2c1CC(=O)Nc1ccc(Nc2cccnc2)c(-c2cccc(Cl)c2)c1`: the inhibition is 16.8%.

On to `Cc1ccc(N)cc1CN1CCN(c2ncc(Cc3ccccc3)cn2)CC1`, for which the inhibition was -5.78%.

On to `COc1ccc(Cl)cc1NC(=O)Cn1nc(-c2ccc(C)cc2)n(C)c1=S`, for which the inhibition was 41.6% (active).

On to `OC(COc1cccc(OCC(O)CN2CCCC2)c1)CN1CCCC1` (configuration not stated), for which the inhibition was 28.2% (active).

With `CN(CC(=O)Nc1cccc(F)c1)C(=O)CC1CCCC1`, the inhibition was -2.56%.

Turning to `CC[C@H](C)[C@H]1CNC(=O)C(=O)N1CC1CCN(CCc2ccc(OC)c(OC)c2)CC1`, the inhibition was 4.8%.

Regarding `CCN(CC)c1ccc(NC(=O)CN2CCN(c3ccccn3)CC2)cc1`, the inhibition was 45.5% (active).

With `CN(C)CCNC(=O)c1ccc(-c2cn3c(-c4ccc(Oc5ccccc5)cc4)cnc3cn2)cc1`, the inhibition was 40.4% (active).

In the case of `COc1ccc(C(CNC(=O)c2ccc(S(=O)(=O)Nc3ccccc3C)cc2)N2CCOCC2)cc1` (configuration not stated), the inhibition was -2.87%.

Regarding `Cn1c(=O)[nH]c(=O)c2c1nc(N1CCN(C(c3ccccc3)c3ccccc3)CC1)n2CCO`, the inhibition is -3.12%.

As to `COc1ccc(NC(=O)c2ccc(C#CC(C)(C)O)cc2)cc1`, the inhibition was -7.91%.

In the case of `O=S(=O)(c1cccs1)N1CCCc2nc(-c3ccc(Br)cc3)ccc21`, the inhibition was -3.29%.

For the compound `COCCNc1cc(-c2ccccc2)nc2cc(-c3cccc(F)c3)nn12`, the inhibition is 26.4% (active).

Take `COCCCNc1ccn2nc(-c3ccc(CC(C)C)cc3)cc2n1`: the inhibition is 12.8%.

As for `S=C(NCc1cccs1)Nc1ccc(Cl)cc1`, the inhibition was 28.2% (active).

As for `O=c1[nH]c(-c2ccccc2)cn1C1CCN(Cc2ccc(-c3nc4ccc(F)cc4nc3-c3ccccc3)cc2)CC1`, the inhibition was 6.41%.

`COc1ccc(NC(=S)NCc2cccs2)c(OC)c1`: the inhibition is 7.24%.

For `CCOC(=O)CNC(=O)N(C)[C@H]1C[C@H]2c3[nH]c4c(-c5ccc6c(c5)OCO6)cccc4c3CCN2C(=O)[C@H]1[C@H](C)O`, the inhibition was -1.05%.

Turning to `COC(=O)c1ccc(CN2C(=O)[C@]3(OCCC=C[C@H]3C)c3c(Br)cccc32)cc1`, the inhibition is 13.2%.

Consider `Cc1cc(C)c2[nH]c(=O)c(C(c3nnnn3Cc3ccc4c(c3)OCO4)N3CCCC3)cc2c1` (configuration not stated), for which the inhibition was 6.09%.

With `COc1ccc(/C=C/C(=O)OCC(=O)NC2CCCCCC2)cc1OC`, the inhibition was -8.52%.

Turning to `COc1cccc(-c2cc(CNC(=O)[C@@H](Cc3ccccc3)NC(=O)[C@H]3O[C@@H](n4cnc(C(N)=O)n4)[C@H](O)[C@@H]3O)no2)c1`, the inhibition is -9.08%.

On to `COC(=O)C1=C(C)N(Cc2ccccc2C(F)(F)F)C(=NCc2ccc(OC)cc2)NC1c1cccc(C(F)(F)F)c1` (configuration not stated), for which the inhibition is 10.9%.

For the compound `CCOC(=O)C1=C(C(=O)OCC)C2N(Cc3ccc(C#N)cc3)c3ccccc3[C@@]23C[C@@H](C(=O)OC)N(S(=O)(=O)c2ccc(F)cc2)C3=N1` (some centres not stated), the inhibition was 6.03%.

`CC(C)CCSc1ncnc2c1oc1nc3c(cc12)COC(C)(C)C3`: the inhibition was 28.1% (active).

On to `CCc1ccc(C2=CC(=O)CC(C)(C)C2=O)cc1`, for which the inhibition was 5.54%.

For `CCOC(=O)N1CCN(C(=O)C[C@H]2C[C@@]3(C(=O)OC)C(=C[C@H](C4CCCC4)O[C@@H]3C)N(Cc3ccccc3)C2=O)CC1`, the inhibition was -0.91%.

For the compound `O=C(NCc1ccccc1)[C@@H]1CCCN1C(=O)[C@@H](NS(=O)(=O)c1ccc(F)cc1F)C1CCCCC1`, the inhibition was 2.51%.

For `COC(=O)[C@]12C[C@H](CC(=O)N3CCN(C(=O)C4CC4)CC3)C(=O)N(Cc3ccc4c(c3)OCO4)C1=C[C@H](C(C)(C)C)O[C@@H]2C`, the inhibition was 11.2%.

For `CC(C)C[C@H](NC(=O)CC1CCCC1)C(=O)N1CCC[C@H]1C(=O)NCc1ccccc1`, the inhibition was 2.12%.

For the compound `Cc1cc(S(=O)(=O)N2CCOCC2)ccc1OCC(=O)Nc1cccc(C(F)(F)F)c1`, the inhibition was 2.22%.

For the compound `O=C(CCc1ccccc1)Nc1nn[nH]n1`, the inhibition was 11.2%.

As for `COc1ccc(CNC(=O)C(C)NCc2ccccc2Cl)cc1` (configuration not stated), the inhibition is -1.63%.

Take `COc1ccc(NC(=O)c2cn(-c3ccccc3)nc2SC)cc1`: the inhibition was 25.1% (active).

For `COc1ccc(CC(N)c2csc(NC(=O)Nc3ccc(C(C)C)cc3)n2)cc1` (configuration not stated), the inhibition is 16%.

With `COC(=O)[C@]1(Cc2ccccc2)NC=C(C(=O)c2ccccc2)[C@@H]1c1cccc(OC)c1`, the inhibition was 1.68%.

For `Cc1cc(Br)cn2c(Cc3ccccc3C(F)(F)F)c(-c3ccc(C#N)cc3)nc12`, the inhibition is -8.18%.

On to `COC(=O)C1=C(C)N(Cc2ccccc2C(F)(F)F)C(=NCC2CC2)NC1c1cccc(Cl)c1` (configuration not stated), for which the inhibition was -11.5%.

For `O=C(N[C@H](Cc1ccccc1)C(=O)N1CCCN(Cc2cccs2)CC1)[C@H]1O[C@@H](n2ccc(=O)[nH]c2=O)[C@H](O)[C@@H]1O`, the inhibition is 17.7%.

As to `N#Cc1cccc(C(=O)NCC2CCN(C(=O)C(=O)c3cc4ccccc4o3)CC2)c1`, the inhibition is 8.35%.

As to `COCc1[nH]nc2c1C(c1ccccc1)N(c1ccccc1)C2=O` (configuration not stated), the inhibition was 8.17%.

On to `CCOC(=O)Cn1c2c(n(-c3ccc(F)cc3)c1=O)C=C(c1ccccc1)[C@@H](C)C(C(=O)N(C)C1CCCCC1)=C2`, for which the inhibition is -3.57%.

Turning to `CC(=O)C1=C(C)N(Cc2ccc(Cl)cc2)C(=S)NC1c1ccc(F)cc1` (configuration not stated), the inhibition is -8.75%.

Regarding `O=C(NS(=O)(=O)c1cccs1)[C@H]1O[C@@H](n2ccc(=O)[nH]c2=O)[C@H](O)[C@@H]1O`, the inhibition is 1.8%.

In the case of `Cc1noc(C)c1NC(=O)Nc1ccc2c(c1)C(=O)N([C@H](C)CO)C[C@H](C)[C@H](CN(C)Cc1ccncc1)OCCCC[C@@H](C)O2`, the inhibition was 7.37%.

With `Nc1ncnc2c1ncn2[C@@H]1O[C@H](C(=O)N[C@@H](CCc2ccccc2)C(=O)N2CCCN(Cc3cccs3)CC2)[C@@H](O)[C@H]1O`, the inhibition is -6.61%.

Regarding `CC(C)CNc1cccc2c1S(=O)(=O)N[C@H](CC(C)C)CO2`, the inhibition was 2.08%.

As for `C#CCN([C@@H](C)C(=O)OCC)S(=O)(=O)c1ccc(Br)cc1F`, the inhibition was -5.91%.

For the compound `COC(=O)c1c(-c2ccc(OC)cc2)c2c(c3c4ccccc4n(S(=O)(=O)c4ccc(C)cc4)c13)C(=O)N(C)C2`, the inhibition is 2.2%.

Regarding `Cc1cc2c(nc1C)CCCN2C`, the inhibition was -0.08%.

As to `C#CCNC(=O)C1=C[C@@H](c2ccccc2)[C@H](CCCO)[C@@H](OCC)O1`, the inhibition was 0.84%.

`Cc1cc(N2CCN(C(=O)OC(C)(C)C)C[C@H]2C)ccc1N1CCN(Cc2ccccc2)[C@H](C)C1`: the inhibition was 1.76%.

For the compound `COc1ccccc1OCC(=O)OCn1c(SC)nnc(C)c1=O`, the inhibition is 25.6% (active).

Take `CC[C@H](NC(=O)[C@H](Cc1ccccc1)NC(=O)[C@H]1O[C@@H](n2cnc3c(=O)[nH]c(N)nc32)[C@H](O)[C@@H]1O)c1ccccc1`: the inhibition is 10%.

As for `COc1ccc(N2CCN(C(c3cc4ccc(C)cc4[nH]c3=O)c3nnnn3C3CCCC3)CC2)cc1` (configuration not stated), the inhibition is 7.55%.

Regarding `CCOC(=O)c1ccc(Nc2cc3ccccc3c(=O)[nH]2)cc1`, the inhibition was 25.9% (active).

As for `O=C(O)c1ccc(S(=O)(=O)N2CCOCC2)o1`, the inhibition is -3.82%.

As to `COc1ccccc1OCC(=O)OCc1cc(-c2ccco2)on1`, the inhibition is -14.7%.

For `COC(=O)C1=C(C)N(Cc2cccc(C(F)(F)F)c2)C(=NCc2ccccc2)NC1c1ccccc1C(F)(F)F` (configuration not stated), the inhibition was 18.8%.

Take `CCO[C@@H]1OC(C(N)=O)=C[C@H](c2ccc(Br)cc2)[C@H]1CCCO`: the inhibition is 37% (active).

With `COc1ccc(CNC(=O)C(Cc2ccccc2)n2cccc2)cc1` (configuration not stated), the inhibition is 33.6% (active).

For the compound `COC(=O)C1=C(C)N(Cc2cccc(C(F)(F)F)c2)C(=NCc2cccc(C(F)(F)F)c2)NC1c1ccccc1C(F)(F)F` (configuration not stated), the inhibition was 18.5%.

With `CCCCCCCCN1C(=O)[C@@H](CC(=O)N2CCN(C(=O)OCC)CC2)C[C@@]2(C(=O)OC)C1=C[C@H](C1CCCC1)O[C@@H]2C`, the inhibition is -12.9%.

In the case of `COc1ccc(/C=C2\SC(=S)N(CCCC(=O)NC3CCCC3)C2=O)cc1OC`, the inhibition was 25.1% (active).

Regarding `O=C(CN1CCN(c2ccccn2)CC1)NCc1cccs1`, the inhibition was 19.2%.

In the case of `O=C(/C=C/c1cn(-c2ccccc2)nc1-c1ccc2c(c1)OCCO2)NCCCN1CCOCC1`, the inhibition was 25.8% (active).

For the compound `C[C@H](CO)N1C[C@H](C)[C@@H](CN(C)C(=O)Nc2ccccc2F)OCc2cn(nn2)CCCC1=O`, the inhibition was 5.05%.

For `C[C@@H](CN1C2=NC[C@@H](Cc3ccccc3)N2C[C@H]1Cc1ccc(O)cc1)NC(=O)CCC1CCCCC1`, the inhibition was 6.99%.

For the compound `Brc1ccc(COCCc2cn(Cc3ccccc3)c3ccccc23)cc1`, the inhibition is 10.9%.

As to `O=C(CCc1ccccc1)Nc1ncc([N+](=O)[O-])s1`, the inhibition was 29% (active).

Regarding `Cc1ccc(-n2ncc3c(=O)n(-c4ccc(C)c(C)c4)c(-c4ccco4)nc32)cc1`, the inhibition was -1.3%.

On to `O=C(NCc1ccccc1)[C@H]1CCCN1C(=O)[C@H]1CCCN1C(=O)c1cc(F)cc(F)c1`, for which the inhibition was -2.81%.

Regarding `O=C(NCc1ccc(F)cc1)C1CCC(CNc2c(N3CCOCC3)c(=O)c2=O)CC1` (configuration not stated), the inhibition is 2.8%.

`COC(=O)c1c(-c2ccc(OC)cc2)c2c(c3c4cc(OC)ccc4n(S(=O)(=O)c4ccc(F)cc4)c13)C(=O)N(C)C2`: the inhibition is -3.49%.

On to `CCNS(=O)(=O)c1ccc(NC(=O)Nc2cccc(C(F)(F)F)c2)cc1`, for which the inhibition is 28.9% (active).

Take `COC(=O)C1=C(C)N(Cc2ccccc2C(F)(F)F)C(=NCc2ccc(C(F)(F)F)cc2)NC1c1ccc(F)cc1` (configuration not stated): the inhibition was 16.5%.

On to `CN1C(=O)C2CC(O)C(SC3CC4C(=O)N(C)C(=O)C4CC3O)CC2C1=O` (configuration not stated), for which the inhibition is -0.39%.

Take `CC(C)[C@@H](C)/C=C/[C@@H](C)[C@H]1CC[C@@H]2[C@]1(C)CCC1[C@]23C=C[C@]2(C[C@@H](O)CC[C@]12C)N(c1ccc([N+](=O)[O-])cn1)O3` (some centres not stated): the inhibition was 2.09%.

As for `COc1cccc(CNC(=O)[C@H]2CCCN2C(=O)[C@H]2CCCN2C(=O)c2cc(F)cc(F)c2)c1`, the inhibition is 9.87%.

On to `COC(=O)C1=C(C)N(Cc2cccc(C(F)(F)F)c2)C(=NCc2ccccc2)NC1c1ccc(Cl)cc1` (configuration not stated), for which the inhibition is -7.39%.

`C[C@H](O)[C@@H]1CN2CCc3ccc(-c4ccc5c(c4)OCO5)cc3[C@@H]2C[C@@H]1N(C)C(=O)C1CCCCC1`: the inhibition is -7.53%.

Regarding `COC(=O)C(C(=O)OC)c1ccccc1NS(=O)(=O)c1cccc2ccccc12`, the inhibition is -11.2%.

For `CN(C)C(=O)N1CCN(C(=O)[C@@H](Cc2ccccc2)NC(=O)[C@H]2O[C@@H](n3ccc(N)nc3=O)[C@H](O)[C@@H]2O)CC1`, the inhibition is 5.01%.

As to `OC(c1ccccc1)(c1ccccc1)C1CCN(CCCOc2ccc(-c3ccsc3)cc2)CC1`, the inhibition is 15.6%.

Take `C=CCN1C(=O)N(Cc2ccccc2)c2ccccc2S1(=O)=O`: the inhibition is -1.51%.

For the compound `CC1CCN(C(=O)c2ncn3c2C(=O)N[C@@H](C)C3)CC1`, the inhibition is 5.31%.

On to `CCCCCCCCN1C(=O)[C@@H](CC(=O)NCCCC)C[C@@]2(C(=O)OC)C1=C[C@H](C(C)(C)C)O[C@@H]2C`, for which the inhibition was 3.82%.

`Cc1[nH]nc2c1C(c1ccc(Br)cc1)NC2=O` (configuration not stated): the inhibition is 2.74%.
